Source: ChEMBL document CHEMBL5058577, “EUbOPEN Chemogenomics Library 2 (Multiplex)” (2022)

System: Fibroblast
Assay: Multiplex assay against human fibroblast
Format: toxicity, cell-based
In short: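 Per cents of healthy-nucleus cells form the tubulin, mitochondrial-mass and membrane-permeability phenotype values. Live cells were stained at seeding with Hoechst33342, BioTracker Green Microtubule Cytoskeleton Dye, MitoTracker Red and Annexin V Alexa Fluor 680. After compound addition they were imaged on a CQ1 microscope at 37°C and 5% CO2, and CellPathfinder machine-learning gating split them into Hoechst high-intensity objects or normal cells, normal cells into healthy, pyknosed or fragmented nuclei, and pyknosed cells into mitotic or apoptotic.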

[1] = 12 h, 1 µM, compound concentration 1 uM, replicate 1
[2] = 12 h, 1 µM, compound concentration 1 uM, replicate 2
[3] = 12 h, 10 µM, compound concentration 10 uM, replicate 1
[4] = 12 h, 10 µM, compound concentration 10 uM, replicate 2
[5] = 24 h, 1 µM, compound concentration 1 uM, replicate 1
[6] = 24 h, 1 µM, compound concentration 1 uM, replicate 2
[7] = 24 h, 10 µM, compound concentration 10 uM, replicate 1
[8] = 24 h, 10 µM, compound concentration 10 uM, replicate 2
[9] = 48 h, 1 µM, compound concentration 1 uM, replicate 1
[10] = 48 h, 1 µM, compound concentration 1 uM, replicate 2
[11] = 48 h, 10 µM, compound concentration 10 uM, replicate 1
[12] = 48 h, 10 µM, compound concentration 10 uM, replicate 2

## Cl.N=C(N)NC(=O)Cc1c(Cl)cccc1Cl [GUANFACINE HYDROCHLORIDE]
[1]
  Population Apoptotic (%): 44%
  Population Fragmented Nuclei (%): 20%
  Population Healthy Nuclei (%): 62%
  Population Hoechst High Intensity Objects (%): 2%
  Population Membrane Permeable-Phenotype (%): 0%
  Population Mitochondria Different-Phenotype (%): 4%
  Population Mitotic Cells (%): 55%
  Population Normal (%): 97%
  Population Pyknosed Nuclei (%): 16%
  Population Tubulin-Different-Phenotype (%): 32%
  Total Cell Count: 167
[2]
  Population Apoptotic (%): 28%
  Population Fragmented Nuclei (%): 23%
  Population Healthy Nuclei (%): 45%
  Population Membrane Permeable-Phenotype (%): 3%
  Population Mitochondria Different-Phenotype (%): 7%
  Population Mitotic Cells (%): 71%
  Population Pyknosed Nuclei (%): 31%
  Population Tubulin-Different-Phenotype (%): 46%
  Total Cell Count: 149
[3]
  Population Apoptotic (%): 66%
  Population Fragmented Nuclei (%): 16%
  Population Healthy Nuclei (%): 68%
  Population Hoechst High Intensity Objects (%): 0%
  Population Membrane Permeable-Phenotype (%): 1%
  Population Mitochondria Different-Phenotype (%): 5%
  Population Mitotic Cells (%): 33%
  Population Normal (%): 99%
  Population Pyknosed Nuclei (%): 15%
  Population Tubulin-Different-Phenotype (%): 24%
  Total Cell Count: 139
[4]
  Population Apoptotic (%): 35%
  Population Fragmented Nuclei (%): 22%
  Population Healthy Nuclei (%): 47%
  Population Hoechst High Intensity Objects (%): 10%
  Population Membrane Permeable-Phenotype (%): 5%
  Population Mitotic Cells (%): 64%
  Population Normal (%): 89%
  Population Pyknosed Nuclei (%): 29%
  Population Tubulin-Different-Phenotype (%): 46%
  Total Cell Count: 127
[5]
  Population Apoptotic (%): 58%
  Population Fragmented Nuclei (%): 22%
  Population Healthy Nuclei (%): 62%
  Population Hoechst High Intensity Objects (%): 1%
  Population Membrane Permeable-Phenotype (%): 0%
  Population Mitochondria Different-Phenotype (%): 5%
  Population Mitotic Cells (%): 41%
  Population Normal (%): 98%
  Population Pyknosed Nuclei (%): 14%
  Population Tubulin-Different-Phenotype (%): 26%
  Total Cell Count: 169
[6]
  Population Apoptotic (%): 45%
  Population Fragmented Nuclei (%): 23%
  Population Healthy Nuclei (%): 46%
  Population Hoechst High Intensity Objects (%): 6%
  Population Membrane Permeable-Phenotype (%): 12%
  Population Mitochondria Different-Phenotype (%): 8%
  Population Mitotic Cells (%): 54%
  Population Normal (%): 93%
  Population Pyknosed Nuclei (%): 30%
  Population Tubulin-Different-Phenotype (%): 50%
  Total Cell Count: 130
[7]
  Population Apoptotic (%): 63%
  Population Fragmented Nuclei (%): 17%
  Population Healthy Nuclei (%): 68%
  Population Hoechst High Intensity Objects (%): 1%
  Population Membrane Permeable-Phenotype (%): 0%
  Population Mitochondria Different-Phenotype (%): 4%
  Population Mitotic Cells (%): 36%
  Population Normal (%): 98%
  Population Pyknosed Nuclei (%): 14%
  Population Tubulin-Different-Phenotype (%): 19%
  Total Cell Count: 137
[8]
  Population Apoptotic (%): 25%
  Population Fragmented Nuclei (%): 26%
  Population Healthy Nuclei (%): 55%
  Population Hoechst High Intensity Objects (%): 4%
  Population Membrane Permeable-Phenotype (%): 13%
  Population Mitochondria Different-Phenotype (%): 3%
  Population Mitotic Cells (%): 75%
  Population Normal (%): 95%
  Population Pyknosed Nuclei (%): 18%
  Population Tubulin-Different-Phenotype (%): 58%
  Total Cell Count: 114
[9]
  Population Apoptotic (%): 61%
  Population Fragmented Nuclei (%): 25%
  Population Healthy Nuclei (%): 63%
  Population Hoechst High Intensity Objects (%): 1%
  Population Membrane Permeable-Phenotype (%): 0%
  Population Mitochondria Different-Phenotype (%): 6%
  Population Mitotic Cells (%): 38%
  Population Normal (%): 98%
  Population Pyknosed Nuclei (%): 11%
  Population Tubulin-Different-Phenotype (%): 32%
  Total Cell Count: 162
[10]
  Population Apoptotic (%): 50%
  Population Fragmented Nuclei (%): 33%
  Population Healthy Nuclei (%): 45%
  Population Hoechst High Intensity Objects (%): 3%
  Population Membrane Permeable-Phenotype (%): 4%
  Population Mitochondria Different-Phenotype (%): 11%
  Population Mitotic Cells (%): 50%
  Population Normal (%): 96%
  Population Pyknosed Nuclei (%): 21%
  Population Tubulin-Different-Phenotype (%): 57%
  Total Cell Count: 145
[11]
  Population Apoptotic (%): 66%
  Population Fragmented Nuclei (%): 22%
  Population Healthy Nuclei (%): 67%
  Population Hoechst High Intensity Objects (%): 1%
  Population Membrane Permeable-Phenotype (%): 1%
  Population Mitochondria Different-Phenotype (%): 6%
  Population Mitotic Cells (%): 33%
  Population Normal (%): 98%
  Population Pyknosed Nuclei (%): 10%
  Population Tubulin-Different-Phenotype (%): 24%
  Total Cell Count: 142
[12]
  Population Apoptotic (%): 45%
  Population Fragmented Nuclei (%): 39%
  Population Healthy Nuclei (%): 41%
  Population Hoechst High Intensity Objects (%): 6%
  Population Membrane Permeable-Phenotype (%): 8%
  Population Mitochondria Different-Phenotype (%): 2%
  Population Mitotic Cells (%): 54%
  Population Normal (%): 93%
  Population Pyknosed Nuclei (%): 19%
  Population Tubulin-Different-Phenotype (%): 67%
  Total Cell Count: 120
